XiGFP reactiv = activators of inactive X chromosome reactivation, primary screen, imaging, XiGFP fibroblasts, GFP high-content imaging, set 2; XiGFP mouse fibroblasts, % GFP-positive cells imaging, 3 d; cells co-treated with 5-aza-dC sensitizer; scaled so ellipticine positive control = 100%; activation, % at 7.58 µM; 360,000 tested, 0.055% active; AID 743238, 2013;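 active = mean normalized replicate activation at least 10% and every replicate at or above 10%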;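 also: 0% = median of on-plate neutral control wells and 100% = ellipticine 6 µM median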
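System: 68-5-11 XiGFP fibroblast line; Timing: 3 days compound exposure; Compound dosing: one concentration, pinned; Benchmarks: positive control ellipticine, 6 µM final; Buffer or medium: DMEM containing 5-aza-dC.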
E-selectin induc = E-selectin induction in HUVECs, primary screen, imaging, HUVEC, immunofluorescence imaging, single point | AID 686992, 2013 | P16581 | activation, % at 7.58 µM | 260,000 tested, 0.37% active | normalized: neutral wells 0, TNF-alpha wells 100;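 active = mean E-selectin-positive cell signal at least 10% of the positive control, reached in at least 60% of replicates, without over 20% cell loss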
Target sequence (P16581 whole entry, looked up): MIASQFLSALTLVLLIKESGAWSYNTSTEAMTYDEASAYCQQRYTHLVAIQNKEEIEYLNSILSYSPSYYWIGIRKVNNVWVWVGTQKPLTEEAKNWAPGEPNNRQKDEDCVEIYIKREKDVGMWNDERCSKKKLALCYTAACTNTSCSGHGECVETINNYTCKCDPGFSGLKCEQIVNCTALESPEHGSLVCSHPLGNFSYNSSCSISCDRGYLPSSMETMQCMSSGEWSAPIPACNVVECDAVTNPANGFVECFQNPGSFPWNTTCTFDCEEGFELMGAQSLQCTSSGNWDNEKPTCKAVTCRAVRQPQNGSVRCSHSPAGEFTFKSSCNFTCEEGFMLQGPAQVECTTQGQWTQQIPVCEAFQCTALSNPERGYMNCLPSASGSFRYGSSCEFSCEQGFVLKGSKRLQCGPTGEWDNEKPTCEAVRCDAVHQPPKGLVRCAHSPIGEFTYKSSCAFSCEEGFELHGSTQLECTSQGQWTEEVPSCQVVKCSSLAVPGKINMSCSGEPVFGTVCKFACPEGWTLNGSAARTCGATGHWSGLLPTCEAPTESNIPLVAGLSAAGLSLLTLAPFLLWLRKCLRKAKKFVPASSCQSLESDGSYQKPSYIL
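Read-out basis: % PE-positive cells; Test system: HUVEC primary endothelial cells; Technique: immunofluorescence imaging; Dosing: single-point compound dose.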
* marks the source's active call; other numbers are inactive results; ? = inconclusive; / = not tested or not shown; ! = a repeat was not active. The sample as a whole holds a higher share of hits than the screen did.

SMILES	XiGFP reactiv	E-selectin induc
CCCCc1c(O)nc2ccccn2c1=O	0	0
C[C@H]1CN([C@@H](C)CO)C(=O)Cc2cc(NC(=O)Cc3ccccc3)ccc2O[C@@H]1CN(C)S(C)(=O)=O	0	-13
S=C(NCc1ccco1)N1CCC(c2nc3ccccc3o2)CC1	0	60*
CCC(C)Sc1nc2c(cnn2-c2ccc(C)c(C)c2)c(=O)[nH]1 (stereo not given)	0	-1
COc1ccc(S(=O)(=O)Nc2ccc3c(c2)C(=O)N([C@@H](C)CO)C[C@H](C)[C@@H](CN(C)C(=O)Nc2cccc4ccccc24)O3)cc1	0	80*
Cc1cc2ccccc2n1CCNC(=O)Cc1ccccc1	0	3
O=C(C1CCC1)N1CC[C@H]2[C@H](CO)Nc3ccc(C#Cc4cccc(F)c4)cc3[C@H]21	0	-1
C[C@H](CO)N1C[C@H](C)[C@@H](CN(C)CC2CCCCC2)Oc2c(NC(=O)Nc3ccc(F)cc3)cccc2C1=O	-1	1
O=C1c2cccc3c([N+](=O)[O-])ccc(c23)C(=O)N1O	17*	2
CO[C@@H]1CN(C)C(=O)c2ccc(NC(=O)CC(F)(F)F)cc2OC[C@H](C)N(CC2CC2)C[C@@H]1C	0	/
CC(C)NC(=O)N(C)C[C@H]1Oc2c(NC(=O)c3ccc(-c4nccs4)cc3)cccc2C(=O)N([C@@H](C)CO)C[C@H]1C	0	65*!
C[C@@H]1CN([C@H](C)CO)C(=O)Cc2cc(NC(=O)Nc3ccccc3)ccc2O[C@@H]1CN(C)C	0	46*
CC(C)NC(=O)N1CCC(n2nccc2NC(=O)CCOc2ccccc2)CC1	0	0
O=S(=O)(Nc1cc(Sc2cccc3cccnc23)c(O)c2ccccc12)c1ccccc1	53*	/
CO[C@H]1CN(C)C(=O)c2ccc(NC(=O)Nc3cc(F)ccc3F)cc2OC[C@H](C)N(C(=O)c2cnccn2)C[C@H]1C	0	0
COc1ccc(S(=O)(=O)Nc2ccc3c(c2)C(=O)N([C@@H](C)CO)C[C@@H](C)[C@@H](CN(C)S(=O)(=O)c2ccc(Cl)cc2)O3)cc1	0	-4
Nc1nc2ccc([N+](=O)[O-])cc2[nH]1	0	1
C[C@H](CO)N1C[C@H](C)[C@H](CN(C)S(=O)(=O)c2ccc(Cl)cc2)Oc2ccc(NC(=O)Nc3ccc(F)cc3)cc2CC1=O	0	40*
Cc1c(C#N)c(NC(=O)CCl)n(Cc2ccc(F)cc2)c1C	0	42*
COc1ccc2c3c(n(C)c2c1)[C@@H](CO)N(Cc1ccccc1F)CC31CCN(C(=O)C2CCC2)CC1	0	0
Oc1ccc(Cl)cc1C=Nc1ccc2c3c(cccc13)CC2	30*	24
NC1=NC(=O)C(=Cc2ccccc2)S1	0	0
C[C@H]1CN([C@@H](C)CO)C(=O)Cc2cc(NC(=O)Nc3ccc4c(c3)OCO4)ccc2O[C@@H]1CN(C)C(=O)Nc1ccc2c(c1)OCO2	0	1
C[C@H]1CN([C@@H](C)CO)S(=O)(=O)c2ccc(-c3cccnc3)cc2O[C@@H]1CN(C)C(=O)C1CC1	0	0
CC(C)(C)[S@](=O)N1Cc2cc(C(=O)N[C@H]3CCN(Cc4ccccc4)C3)nc(-c3cccc(-c4ccncc4)c3)c2[C@@H]1CCO	0	62*
SMILES	XiGFP reactiv	E-selectin induc
CCC(=O)N1CC2(CCN(S(C)(=O)=O)CC2)c2c(n(C)c3cc(OC)ccc23)[C@H]1CO	0	0
CN1C(=O)c2cc(NC(=O)c3cccs3)ccc2OC[C@H]2O[C@H](CC(=O)O)CC[C@H]21	0	0
C[C@H](CO)N1C[C@H](C)[C@H](CN(C)S(C)(=O)=O)Oc2ccc(NS(=O)(=O)c3cccs3)cc2C1=O	0	1
C[C@@H]1CN([C@@H](C)CO)C(=O)c2cc(NC(=O)Cn3cnnn3)ccc2O[C@H]1CN(C)Cc1ccc2c(c1)OCO2	0	0
O=c1[nH]c(=O)n(C2C[C@H](O)[C@@H](CO)O2)cc1C(F)(F)F (stereo not given in full)	0	1
O=C(C1CCC1)N1CC[C@@H]2[C@H](CO)Nc3ccc(C#Cc4cccc(F)c4)cc3[C@@H]21	0	31*
C[C@H](CO)N1C[C@H](C)[C@H](CN(C)S(=O)(=O)c2ccc(F)cc2)Oc2ccc(NC(=O)Nc3ccc(F)cc3)cc2CC1=O	0	3
COc1ccc(CNC(=O)c2cc3c(c(-c4cccc(-c5cccc(C#N)c5)c4)n2)[C@H](CCO)N([S@@](=O)C(C)(C)C)C3)cc1	0	54*
CN(/N=C/c1cc(Cl)cc(Cl)c1O)C(=S)NC(C)(C)C	0	71*
COc1ccc(S(=O)(=O)Nc2ccc3c(c2)C(=O)N([C@H](C)CO)C[C@H](C)[C@@H](CN(C)C(=O)Nc2cccc4ccccc24)O3)cc1	0	64*
COc1ccc(NC(=O)CCc2ccccc2)cc1S(=O)(=O)N1CCOCC1	0	2
COc1ccc2c3c([nH]c2c1)[C@H](CO)N(C(=O)c1ccc(F)cc1)CC31CN(C(=O)Nc2ccc(F)cc2)C1	0	0
CCCC(=O)Nc1ccc2c(c1)C(=O)N(C)C[C@H](OC)[C@@H](C)CN(C(=O)CC)[C@@H](C)CO2	0	0
Cc1ccc(-c2cnc3c(c2)C(=O)N([C@@H](C)CO)C[C@H](C)[C@H](CN(C)S(C)(=O)=O)O3)cc1	-1	0
CC(C)NC(=O)N(C)C[C@@H]1Oc2ccc(N(C)C)cc2C(=O)N(C)C[C@H]1C	0	/
CCNC(=O)[C@@H]1[C@@H](CO)[C@@H]2Cn3c(cccc3=O)[C@@H]2N1CC1CCCCC1	0	-1
C[C@H]1CN([C@@H](C)CO)C(=O)c2cc(NC(=O)CCCCCC(=O)Nc3ccccc3N)ccc2O[C@@H]1CN(C)C(=O)Nc1ccc2c(c1)OCO2	0	3
O=[N+]([O-])c1ccc(C[n+]2ccc(Cc3ccccc3)cc2)cc1	7	/
Cc1cccc(CC(=O)c2c[nH]c3ccccc23)c1	0	75*
CCCNC(=O)N1CC2(CN(C(=O)c3cccnc3)C2)c2c([nH]c3cc(OC)ccc23)[C@@H]1CO	0	0
Cc1cccc(NC(=S)N2CCC(c3nc4ccccc4o3)CC2)c1	0	11
COc1ccc(CN(C)C[C@@H]2Oc3c(NC(=O)c4cnccn4)cccc3C(=O)N([C@@H](C)CO)C[C@H]2C)cc1	0	54*
COCC(=O)Nc1ccc2c(c1)[C@H]1C[C@@H](CC(=O)NCc3cccnc3)O[C@H](CO)[C@H]1O2	0	0
COc1ccc(Cc2noc(CN(C)CCc3ccccc3)n2)cc1OC	0	/
CC(=O)N1CC2(C1)[C@@H](c1ccccc1)[C@@H](CO)N2CC1CCOCC1	0	0
SMILES	XiGFP reactiv	E-selectin induc
COc1ccc(NC(=O)CCc2ccccc2)cc1S(=O)(=O)N1CCCCC1	141*	/
COc1cccc2c1C(=O)c1c(O)c3c(c(O)c1C2=O)C[C@@](O)(C(=O)CO)C[C@@H]3OC1CC(N)C(O)C(C)O1 (stereo not given in full)	2	?
N#Cc1c(-c2ccccc2F)cc(C2CC2)nc1SCC(=O)c1cccs1	60*	/
CO[C@@H]1CN(C)C(=O)c2ccc(NC(=O)c3cccc(F)c3)cc2OC[C@@H](C)N(C(C)=O)C[C@H]1C	1	/
CCC(C)(C)NC(=O)/C=C/c1ccccc1[N+](=O)[O-]	0	4
CCOC(=O)[C@]12CCCC=C1N(CCC1=CCCCC1)C(=O)[C@H](CC(=O)NCCc1ccccc1OC)C2	0	0
N#C/C(=C\c1ccc([N+](=O)[O-])o1)c1nc2ccccc2[nH]1	62*	/
C[C@H](CO)N1C[C@H](C)[C@H](CN(C)Cc2ccc(Oc3ccccc3)cc2)Oc2c(NC(=O)C3CCOCC3)cccc2C1=O	0	168*

Screening data deposited in PubChem BioAssay by Broad Institute.
